Sampled rows, rich in hits. Any-hit rate of the full collection: about 2.6%.
SIRT5 inh – inhibitors of human sirtuin-5 desuccinylase | Q9NXA8 | 330,000 compounds, 1.1% hits | Purified SirT5, succinyl-peptide AMC, trypsin-coupled fluorescence | inhibition, % at 15 µM; in the data active = inhibition above about 15%
Target sequence (Q9NXA8 whole entry, looked up): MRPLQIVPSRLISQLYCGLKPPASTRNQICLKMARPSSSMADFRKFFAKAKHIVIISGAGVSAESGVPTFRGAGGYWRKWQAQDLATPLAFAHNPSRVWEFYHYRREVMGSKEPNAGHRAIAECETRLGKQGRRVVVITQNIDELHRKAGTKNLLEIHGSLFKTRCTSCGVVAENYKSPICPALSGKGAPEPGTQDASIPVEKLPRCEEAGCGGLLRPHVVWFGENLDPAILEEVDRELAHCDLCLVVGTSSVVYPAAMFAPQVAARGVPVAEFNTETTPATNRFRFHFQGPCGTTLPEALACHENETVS
FGF22 binding – binders of recombinant human FGF22 by thermal shift. activity (Tm shift, normalised), % at 9.99 µM. SYPRO orange fluorescence; percent of sucrose octasulfate shift, DMSO zero. AID 651658. 340,000 compounds, 1.5% hits. Q9HCT0;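 active = mean Tm shift, scaled 0 neutral to 100 positive control, at about 1.3% or above, every replicate too, limit read from the data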
Casp6 inh – inhibitors of human caspase-6; P55212; purified caspase-6, Z-VEID-R110 cleavage fluorescence; inhibition, % at 12.5 µM; 350,000 compounds, 0.53% hits; AID 686996;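 active = mean inhibition across replicates at least about 35%, with every replicate also reaching that limit, limit read from the data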;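 note: 0% = median of neutral control wells and 100% = no fluorescence left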
NSD2 HMT inh – blocks human histone methyltransferase NSD2. AID 743445. NSD2 peptide methylation, AlphaScreen, 120 min. 310,000 compounds, 0.54% hits. inhibition, % at 12.5 µM. O96028; in the data active = inhibition above about 50%
UCH37 DUB inh – inhibitors of human deubiquitinating enzyme UCH37; Q9Y5K5; purified proteasome/UCH37, Ub-AMC cleavage fluorescence; inhibition, % (test concentration not listed); 330,000 compounds, 0.33% hits; AID 588478;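 active = mean inhibition over replicate wells above about 20%, limit read from the data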;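 note: 0% = compound-free wells with enzyme and 100% = wells lacking proteasome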
Target sequence (Q9Y5K5 whole entry, looked up): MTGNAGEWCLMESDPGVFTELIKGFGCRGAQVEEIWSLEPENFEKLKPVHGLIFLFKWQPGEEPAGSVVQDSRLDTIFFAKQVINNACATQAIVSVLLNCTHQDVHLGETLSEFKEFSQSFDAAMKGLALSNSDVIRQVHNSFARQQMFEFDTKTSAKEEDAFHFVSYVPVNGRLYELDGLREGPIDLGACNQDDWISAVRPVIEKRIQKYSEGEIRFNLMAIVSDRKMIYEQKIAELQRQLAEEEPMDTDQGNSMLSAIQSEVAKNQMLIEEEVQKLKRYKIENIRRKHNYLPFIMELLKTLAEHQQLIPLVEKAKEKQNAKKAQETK
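system = Proteasome-associated human UCH37 deubiquitinase | amount = 0.15 nM proteasome as dispensed | medium = pH 7.4 Tris-HCl (50 mM) with ovalbumin, ATP-MgCl2, DTT | incubation = 30 min preincubation with enzyme, 25 min cleavage at room temperature | detection = AMC fluorescence 355/460 nm | read-out basis = percent inhibition | controls = no-proteasome and no-compound wells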
UCH37 confirm – confirmation of human UCH37 deubiquitinating enzyme inhibitors | shares compounds with UCH37 DUB inh | Proteasome-bound UCH37, Ub-AMC cleavage fluorescence | inhibition, % at 20 µM | 480 compounds, 27% hits;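 active = average inhibition over replicates above about 50%, so the earlier screening hit is confirmed, limit read from the data; inactive = the rest, counted as false positives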;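 note: based on cleavage rate fitted by regression over a 30 min kinetic read; 0% = proteasome plus Ub-AMC and 100% = Ub-AMC without proteasome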
Active calls of the source: *; / = not tested or not shown.

SMILES	SIRT5 inh	FGF22 binding	Casp6 inh	NSD2 HMT inh	UCH37 DUB inh	others
COC(=O)C1=C(c2ccc(F)cc2F)C[C@@H]2CC[C@H]1N2C(=O)N1CCCC1	-2	0	0	/	-1
CC1CCCC(C)N1N=Cc1c[nH]c2ccc(Br)cc12 (stereo not given)	/	/	/	/	6
CCCCn1c(=O)c(C=Nc2cc([N+](=O)[O-])ccc2OC)c(O)n(CCCCl)c1=O	0	43*	-1	1	3
CCOc1ccc(-n2c(O)c(C=Nc3ccc(N4CCOCC4)cc3)c(=O)[nH]c2=O)cc1	/	/	/	9	45*	UCH37 confirm=12
CC(CC(c1ccccc1)c1c(O)c2ccccc2oc1=O)=NNc1ccc([N+](=O)[O-])cc1[N+](=O)[O-] (stereo not given)	/	/	/	/	10
CCCCCCn1c(=O)c(C(=O)Nc2cnccn2)c(O)c2ccccc21	-2	43*	0	-1	-11
CCN(CC)C(=O)c1ccc2c(c1)C1C=CCC1C(C(=O)O)N2 (stereo not given)	6	0	40*	/	/
O=C(Cc1ccccn1)N1CCCCN2[C@@H](CO)[C@@H](c3ccc(-c4ccccc4F)cc3)[C@@H]2C1	-5	0	-5	/	/
CC=Cc1ccc2n(c1=O)C[C@H]1[C@H](CO)[C@@H](C(=O)N(C)C)[C@@H]2N1C (mixture of isomers)	-2	0	57*	/	/
CN1C(=O)C(Cc2cccc3ccccc23)C(=O)N(C)C1=O	/	/	/	/	40*	UCH37 confirm=2
NS(=O)(=O)c1ccc(-c2ccc(C=C3C(=O)NC(=S)NC3=O)o2)cc1	35*	0	19	/	/
C[C@H]1CC=C[C@H]2[C@H](O)[C@H](C)[C@@](C)(O)[C@H]3[C@H](Cc4ccccc4)NC(=O)[C@]32[C@H](O)C=C[C@](C)(O)C1	/	/	/	/	0
COC(=O)[C@H]1[C@H](CO)[C@H]2Cn3c(ccc(C4=CCCCC4)c3=O)[C@@H]1N2Cc1ccccc1OC	1	/	0	/	/
N#CC1(c2ccccc2)CCN(C2CC(=O)N(c3ccc(F)cc3)C2=O)CC1 (stereo not given)	/	/	/	0	-1
CCOC(=O)C(CCCN(CC)CC)=NO	/	/	/	/	3
N#CC1(c2ccccc2)CCN(C2CC(=O)N(c3ccc4c(c3)OCO4)C2=O)CC1 (stereo not given)	0	44*	4	-5	0
CC(C)N=C(NC(C)C)N1CC1	/	43*	-76	-5	/
CC(C)C12CN3CCN(CC(C3)C1=NO)C2	/	/	/	/	5
CCOc1ccc(N2C(=O)/C(=C\c3cccs3)C(=O)NC2=S)cc1	-3	1	3	5	4
CCOc1ccccc1N1C(=O)NC(=O)/C(=C/c2ccc3c4c(cccc24)CC3)C1=O	/	/	/	11	-10
CCOC(=O)C1(c2ccccc2)CCN(CC(=O)Nc2cccc3ccccc23)CC1	/	/	/	4	5
C[N+]1(C)[C@@H]2CC[C@H]1CC(OC(=O)C(CO)c1ccccc1)C2 (stereo not given in full)	-2	0	-3	/	0
C=C(C)CC1(CC)C(=O)NC(=S)NC1=O	/	44*	-5	2	2
CC(CN1CCOCC1)OC(=O)Cc1ccccc1 (stereo not given)	-3	0	2	1	4
COC(=O)[C@H]1C[C@@H]1[C@H](NP(=O)(c1ccccc1)c1ccccc1)c1ccccc1	-3	1.8*	-2	/	5
SMILES	SIRT5 inh	FGF22 binding	Casp6 inh	NSD2 HMT inh	UCH37 DUB inh	others
O=C1NC(=O)C(Nc2ccccc2)C(=O)N1	14	0	1	6	64*	UCH37 confirm=-4
COC(=O)C1=C(c2cccc(C#N)c2)C[C@@H]2CC[C@H]1N2C(=O)NCc1cccc2ccccc12	/	0	1	/	47*	UCH37 confirm=13
COc1ccc(-n2c(/C=C3\C(=O)Nc4ccccc43)nc3ccccc3c2=O)cc1	112*	0	3	0	6
Cc1ccc(OCCSC2=NN2c2cc(C)nc(N)n2)cc1	21*	0	-1	1	3
COC(=O)[C@@H]1[C@@H](CO)[C@@H]2Cn3c(ccc(C4=CCCC4)c3=O)[C@H]1N2CC1CCCC1	2	/	2	/	/
CN(C)[C@@H]1C(=O)C(C(N)=O)=C(O)[C@@]2(O)C(=O)C3=C(O)c4c(O)ccc(Cl)c4[C@@](C)(O)C3C[C@@H]12 (stereo not given in full)	11	0	44*	/	/
COc1ccc(N=Nc2c(O)[nH]c(=S)[nH]c2=O)cc1	0	0	0	5	21*
ON=C1CCC2CN(C3CCCCC3)CC2C1 (stereo not given)	/	/	/	/	-1
O=C(Cc1ccccc1)N1CCCCN2[C@@H](CO)[C@@H](c3ccc(C#Cc4ccccc4)cc3)[C@@H]2C1	-2	-1	0	/	/
O=C(N=Nc1c(O)[nH]c(=O)[nH]c1=O)C1COc2ccccc2O1 (stereo not given)	-3	0	2	3	32*	UCH37 confirm=5
NC(=NN=Cc1ccc(O)cc1)N[N+](=O)[O-]	/	/	/	/	18
CC1=C2CCC3C(CCC4=CC(=O)CCC43C)C2CC1 (stereo not given)	-1	0	4	5	20*
O=C1NC(=O)N(c2ccc3c(c2)OCO3)C(=O)/C1=C\c1ccc(N2CCCCC2)o1	0	0	17	10	29*	UCH37 confirm=44
CCCCC(=NO)c1c(C)[nH]c2ccccc12	/	/	/	/	-1
CCOc1ccc(N2C(=O)/C(=C/c3ccco3)C(=O)NC2=S)cc1	/	/	/	/	29*	UCH37 confirm=99*
CCOP(=O)(OCC)c1cccc(O)c1	-1	45*	1	0	1
COc1cc(CC2C(=O)N(C)C(=O)N(C)C2=O)ccc1OCc1ccccc1	0	0	3	2	24*
CN1C(=O)C(=Cc2ccc(N3CCOCC3)o2)C(=O)N(C)C1=O	/	/	/	3	30*	UCH37 confirm=24
CN1[C@@H](CO)[C@@H]2c3ccccc3NC[C@@H]21	2	0	-1	/	/
Cn1ncnc2c(=O)n(C)c(=O)nc1-2	/	/	/	5	100*	UCH37 confirm=100*
COc1cccc(C2(O)CCN(CC(=O)Nc3nc(C)cs3)CC2)c1	4	43*	0	-2	1
Cn1cccc1/C=C1/C(=O)NC(=S)N(Cc2ccc(F)cc2)C1=O	2	0	35*	8	6
O=[N+]([O-])c1ccc(C(c2ccc([N+](=O)[O-])cc2)c2ccc([N+](=O)[O-])cc2)cc1	-2	0	0	-2	0
Cc1ccc(N2C(=O)NC(=O)/C(=C/C=C/c3ccco3)C2=O)cc1	/	/	/	46	3
CC1(CCO)CC(C)(CCc2ccccc2)OO1 (stereo not given)	2	1	2	/	/
O=C1NC(=O)N(CCC2=CCCCC2)C(=O)/C1=C/c1ccc(O)cc1	3	0	26	28	4
Cn1c(NN=O)nc2ccccc21	-5	0	36*	-5	6

Compound activity: PubChem, several laboratories
